Tests used:
B16-F10 [1] = test: Cytotoxicity against mouse B16F10 cells assessed as reduction in cell viability after 72 hrs by MTT assay; format: functional, cell-based; details: B16-F10, 72 h
Summary of the method: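 Cells exposed to compound for 72 h and viability read by MTT; IC50 from three independent experiments.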

B16-F10 [2] = test: Induction of cell cycle arrest in mouse B16-F10 cells assessed as accumulation at G1 phase at 25 uM incubated for 48 hrs by propidium iodide staining based flow cytometry (reference value: 52.59%); format: functional
B16-F10 [3] = test: Induction of cell cycle arrest in mouse B16-F10 cells assessed as accumulation at G1 phase at 100 uM incubated for 48 hrs by propidium iodide staining based flow cytometry (reference value: 52.59%); format: functional

Work on CN(C)C(=O)c1cc2cnc(Nc3ccc(C(=O)NCCCCCCNc4cccc5c4C(=O)N(C4CCC(=O)NC4=O)C5=O)cc3)nc2n1C1CCCC1 (stereo not drawn) yielded an IC50 (B16-F10 [1]) of 97.6 nM, an Activity (B16-F10 [2]) of 49.67% and an Activity (B16-F10 [3]) of 52.42%.
